Measurements reported in ChEMBL document CHEMBL1148262, “Stability studies of C-4',6' acetal benzylmaltosides synthesized as inhibitors of smooth muscle cell proliferation” (Bioorg Med Chem Lett, 2004).

How the values were obtained:
[1] = Half-life of compound at a pH of 1 was determined; assay type: ADME; details: pH 1
[2] = Half-life of compound at a pH of 1.4 was determined; assay type: ADME; details: pH 1.4
[3] = Stability of compound determined in medium mimicking stomach as percent remaining at 18-20 hr at a pH of 1; assay type: ADME; details: pH 1
HASMC = experiment: Concentration inducing 50% inhibition of Human aortic smooth muscle cell (HASMC) proliferation; assay type: functional, cell-based
Procedure, shortened: (§1)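 HASMC or HAEC from passage 3–6, grown to 70–80% confluence in 24-well plates, then held 24–48 h without serum or growth factors to make them quiescent. Restimulated with serum or growth factor for 24 h with 0.5 µCi/mL ³H-thymidine. Compounds were added from 50% ethanol stock at 1–100 µM. TCA-precipitable counts were measured in triplicate, as percent of stimulated control, and IC50 was derived.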

[4] = Half-life of compound at a pH of 3.5 was determined; assay type: ADME; details: pH 3.5
[5] = Half-life of compound at a pH of 2.5 was determined; assay type: ADME; details: pH 2.5
[6] = Half-life of compound at a pH of 3 was determined; assay type: ADME; details: pH 3
[7] = Half-life of compound at a pH of 4 was determined; assay type: ADME; details: pH 4
[8] = Half-life of compound at a pH of 4.5 was determined; assay type: ADME; details: pH 4.5
[9] = Half-life of compound at a pH of 1.9 was determined; assay type: ADME; details: pH 1.9
[10] = Concentration inducing 50% inhibition of human aortic endothelial cell (HAEC) proliferation; assay type: functional, cell-based; procedure, shortened: as §1
[11] = Percent degradation of compound at a pH of 1 over a 18 hr period; assay type: ADME; details: pH 1; read-out: Degradation
Rattus norvegicus = experiment: In vivo percent reduction in intimal thickening rat balloon injury model at a dose of 100 mg/kg; Range is 18-39 %; assay type: functional

Q: Which results are given for CC(=O)Nc1cc(CO[C@@H]2O[C@@H](COC(=O)c3ccccc3)[C@H](O[C@H]3OC4CO[C@@H](Cc5ccccc5)OC4[C@H](O)[C@@H]3O)[C@H](O)[C@@H]2O)ccc1Cl (stereo not given in full)?
A: half-life [1]: > 20 h; half-life [2]: > 20 h; Remaining [3]: 94%; IC50 (HASMC): 35 nM; half-life [4]: > 20 h; half-life [5]: > 20 h; half-life [6]: > 20 h; half-life [7]: > 20 h; half-life [8]: > 20 h; half-life [9]: > 20 h

Q: With CC(=O)Nc1cc(CO[C@@H]2O[C@@H](COC(=O)c3ccccc3)[C@H](O[C@H]3OC4CO[C@@H](C)OC4[C@H](O)[C@@H]3O)[C@H](O)[C@@H]2O)ccc1Cl (stereo not given in full) as the compound, how does the half-life [1] read?
A: > 20 h

Q: What about the half-life [2] of the same compound?
A: > 20 h

Q: What about the Remaining [3] of the same compound?
A: 68%

Q: And the IC50 (HASMC)?
A: 103 nM

Q: What about the half-life [4] of the same compound?
A: > 20 h

Q: And the half-life [5]?
A: > 20 h

Q: And the IC50 [10]?
A: 257 nM

Q: What about the half-life [6] of the same compound?
A: > 20 h

Q: What about the half-life [7] of the same compound?
A: > 20 h

Q: What about the half-life [8] of the same compound?
A: > 20 h

Q: What about the half-life [9] of the same compound?
A: > 20 h

Q: What about the degraded at 18 h [11] of the same compound?
A: 32%

Q: What does the source list for CC(=O)Nc1cc(CO[C@@H]2O[C@@H](COC(=O)c3ccccc3)[C@H](O[C@H]3OC4CO[C@@H](C(C)C)OC4[C@H](O)[C@@H]3O)[C@H](O)[C@@H]2O)ccc1Cl (stereo not given in full)?
A: half-life [1]: > 20 h; half-life [2]: > 20 h; Remaining [3]: 53%; IC50 (HASMC): 3 nM; half-life [4]: > 20 h; half-life [5]: > 20 h; half-life [6]: > 20 h; half-life [7]: > 20 h; half-life [8]: > 20 h; half-life [9]: > 20 h

Q: Which half-life [1] does the source give for CC[C@@H]1OCC2O[C@H](O[C@@H]3[C@H](O)[C@H](O)[C@H](OCc4ccc(Cl)c(NC(C)=O)c4)O[C@H]3COC(=O)c3ccccc3)[C@@H](O)[C@@H](O)C2O1 (stereo not given in full) here?
A: > 20 h

Q: And the half-life [2]?
A: > 20 h

Q: What about the Remaining [3] of the same compound?
A: 52%

Q: And the IC50 (HASMC)?
A: 37 nM

Q: And the half-life [4]?
A: > 20 h

Q: And the half-life [5]?
A: > 20 h

Q: What about the IC50 [10] of the same compound?
A: 235 nM

Q: And the half-life [6]?
A: > 20 h

Q: What about the half-life [7] of the same compound?
A: > 20 h

Q: What about the half-life [8] of the same compound?
A: > 20 h

Q: And the half-life [9]?
A: > 20 h

Q: What does the source list for CC(=O)Nc1cc(CO[C@@H]2O[C@@H](COC(=O)c3ccccc3)[C@H](O[C@H]3OC4CO[C@@H](c5ccc([N+](=O)[O-])cc5)OC4[C@H](O)[C@@H]3O)[C@H](O)[C@@H]2O)ccc1Cl (stereo not given in full)?
A: IC50 (HASMC): 3 nM; IC50 [10]: 368 nM

Q: For CC(=O)Nc1cc(CO[C@@H]2O[C@@H](COC(=O)c3ccccc3)[C@H](O[C@H]3OC4CO[C@@H](c5ccncc5)OC4[C@H](O)[C@@H]3O)[C@H](O)[C@@H]2O)ccc1Cl (stereo not given in full), which half-life [1] is on record?
A: > 20 h

Q: And the half-life [2]?
A: > 20 h

Q: What about the Remaining [3] of the same compound?
A: 97%

Q: What about the IC50 (HASMC) of the same compound?
A: 3 nM

Q: And the half-life [4]?
A: > 20 h

Q: What about the half-life [5] of the same compound?
A: > 20 h

Q: And the half-life [6]?
A: > 20 h

Q: And the half-life [7]?
A: > 20 h

Q: What about the half-life [8] of the same compound?
A: > 20 h

Q: And the half-life [9]?
A: > 20 h

Q: Which IC50 (HASMC) does the source give for CC(=O)Nc1cc(CO[C@@H]2O[C@@H](COC(=O)c3ccccc3)[C@H](O[C@H]3O[C@@H](CO)[C@@H](O)[C@H](O)[C@@H]3O)[C@H](O)[C@@H]2O)ccc1Cl here?
A: 34900 nM

Q: With CC(=O)Nc1cc(CO[C@@H]2O[C@@H](COC(=O)c3ccccc3)[C@H](O[C@H]3OC4CO[C@@H](c5ccc(Cl)cc5)OC4[C@H](O)[C@@H]3O)[C@H](O)[C@@H]2O)ccc1Cl (stereo not given in full) as the compound, how does the half-life [1] read?
A: 1.7 h

Q: What about the half-life [2] of the same compound?
A: 4 h

Q: And the Remaining [3]?
A: 0%

Q: What about the IC50 (HASMC) of the same compound?
A: 23 nM

Q: What about the half-life [4] of the same compound?
A: > 20 h

Q: And the half-life [5]?
A: > 20 h

Q: And the IC50 [10]?
A: 324 nM

Q: What about the half-life [6] of the same compound?
A: > 20 h

Q: What about the half-life [7] of the same compound?
A: > 20 h

Q: What about the half-life [8] of the same compound?
A: > 20 h

Q: What about the half-life [9] of the same compound?
A: 13.3 h

Q: With CC(=O)Nc1cc(CO[C@@H]2O[C@@H](COC(=O)c3ccccc3)[C@H](O[C@H]3OC4CO[C@@H](c5ccccc5)OC4[C@H](O)[C@@H]3O)[C@H](O)[C@@H]2O)ccc1Cl (stereo not given in full) as the compound, how does the Reduction (Rattus norvegicus) read?
A: 39%

Q: And the half-life [1]?
A: 1.9 h

Q: And the half-life [2]?
A: 2.3 h

Q: What about the Remaining [3] of the same compound?
A: 0%

Q: And the IC50 (HASMC)?
A: 20 nM

Q: What about the half-life [4] of the same compound?
A: > 20 h

Q: And the half-life [5]?
A: 13 h

Q: What about the IC50 [10] of the same compound?
A: 923 nM

Q: And the half-life [6]?
A: > 20 h

Q: What about the half-life [7] of the same compound?
A: > 20 h

Q: And the half-life [8]?
A: > 20 h

Q: And the half-life [9]?
A: 4.2 h

Q: And the degraded at 18 h [11]?
A: 100%
